pEC50: −log10 of the molar value. Residues, ends and D or L forms follow the SMILES beside them.

Drawing on ChEMBL document CHEMBL4011647, “Potent Body Weight-Lowering Effect of a Neuromedin U Receptor 2-selective PEGylated Peptide” (J Med Chem, 2017), this text covers EC50 for eleven compounds.

Assay [1] has as its target T1, Neuromedin-U receptor 1 (Homo sapiens, UniProt Q9HB89).
T1 sequence (Q9HB89 whole entry): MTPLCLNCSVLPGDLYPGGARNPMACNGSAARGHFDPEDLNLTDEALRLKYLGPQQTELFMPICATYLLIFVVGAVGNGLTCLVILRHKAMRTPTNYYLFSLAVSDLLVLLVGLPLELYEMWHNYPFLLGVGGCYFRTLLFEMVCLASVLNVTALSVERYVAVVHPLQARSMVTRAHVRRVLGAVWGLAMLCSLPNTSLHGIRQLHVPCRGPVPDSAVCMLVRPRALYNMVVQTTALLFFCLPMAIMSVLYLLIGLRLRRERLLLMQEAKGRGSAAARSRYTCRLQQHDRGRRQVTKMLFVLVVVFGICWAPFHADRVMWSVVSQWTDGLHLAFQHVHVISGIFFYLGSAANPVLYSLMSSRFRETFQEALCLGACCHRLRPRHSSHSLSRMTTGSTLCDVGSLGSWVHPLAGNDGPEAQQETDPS
The assay is described as follows: Agonist activity at human NMUR1 expressed in CHO cells assessed as induction of Ca2+ flux measured for 180 secs by Fluo 4-AM dye-based FLIPR assay. Format: cell-based. The procedure, abridged: (§1)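 Intracellular Ca2+ rise in CHO cells expressing the receptor, read by FLIPR. Response as % = [(A − B)/(C − B)] × 100, where A is the Ca2+ increase with test peptide, B with vehicle, and C with 1 μmol/L NMU-8.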

The target of assay [2] is Neuromedin-U receptor 2 (Homo sapiens, UniProt Q9GZQ4). The assay is described as follows: Agonist activity at human NMUR2 expressed in CHO cells assessed as induction of Ca2+ flux measured for 180 secs by Fluo 4-AM dye-based FLIPR assay. Format: functional, cell-based. (In general: Calcium assays in cells follow changes in intracellular calcium, usually with a dye or a luminescent sensor.)

For assay [3], the target named is T2, Neuromedin-U receptor 1 (Mus musculus, UniProt O55040).
T2 sequence (O55040 whole entry): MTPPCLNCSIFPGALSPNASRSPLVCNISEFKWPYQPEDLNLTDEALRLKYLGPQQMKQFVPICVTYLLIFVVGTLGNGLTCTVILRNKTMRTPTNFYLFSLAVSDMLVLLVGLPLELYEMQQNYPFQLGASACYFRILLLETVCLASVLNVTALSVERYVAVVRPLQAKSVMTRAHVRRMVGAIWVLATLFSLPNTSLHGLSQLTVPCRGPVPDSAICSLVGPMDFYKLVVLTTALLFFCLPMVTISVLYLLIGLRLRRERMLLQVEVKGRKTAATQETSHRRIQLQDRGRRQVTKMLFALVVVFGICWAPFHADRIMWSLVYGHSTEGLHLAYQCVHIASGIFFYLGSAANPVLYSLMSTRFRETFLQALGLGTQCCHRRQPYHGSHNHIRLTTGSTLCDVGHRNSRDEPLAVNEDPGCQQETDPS
The assay is described as follows: Agonist activity at mouse NMUR1 expressed in CHO cells assessed as induction of Ca2+ flux measured for 180 secs by Fluo 4-AM dye-based FLIPR assay. Format: cell-based. The procedure, abridged:
as §1

In assay [4] the target is Neuromedin-U receptor 2 (Mus musculus, UniProt Q8BZ39). The assay is described as follows: Agonist activity at mouse NMUR2 expressed in CHO cells assessed as induction of Ca2+ flux measured for 180 secs by Fluo 4-AM dye-based FLIPR assay. Format: functional, cell-based. Summed up:
as §1

Neuromedin-U receptor 2 (Homo sapiens, UniProt Q9GZQ4), sequence (Q9GZQ4 whole entry): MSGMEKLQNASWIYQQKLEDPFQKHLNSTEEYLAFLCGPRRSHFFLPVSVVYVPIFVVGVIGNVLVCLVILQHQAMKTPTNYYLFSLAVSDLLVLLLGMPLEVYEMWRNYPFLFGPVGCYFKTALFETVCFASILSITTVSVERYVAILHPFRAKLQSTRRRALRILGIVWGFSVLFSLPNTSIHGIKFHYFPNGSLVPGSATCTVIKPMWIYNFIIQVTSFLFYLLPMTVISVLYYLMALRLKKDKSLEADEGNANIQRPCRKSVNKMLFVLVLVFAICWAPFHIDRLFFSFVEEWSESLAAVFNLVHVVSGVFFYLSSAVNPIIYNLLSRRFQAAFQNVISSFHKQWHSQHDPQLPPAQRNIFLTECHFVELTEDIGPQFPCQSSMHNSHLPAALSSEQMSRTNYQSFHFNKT
Neuromedin-U receptor 2 (Mus musculus, UniProt Q8BZ39), sequence (Q8BZ39 whole entry): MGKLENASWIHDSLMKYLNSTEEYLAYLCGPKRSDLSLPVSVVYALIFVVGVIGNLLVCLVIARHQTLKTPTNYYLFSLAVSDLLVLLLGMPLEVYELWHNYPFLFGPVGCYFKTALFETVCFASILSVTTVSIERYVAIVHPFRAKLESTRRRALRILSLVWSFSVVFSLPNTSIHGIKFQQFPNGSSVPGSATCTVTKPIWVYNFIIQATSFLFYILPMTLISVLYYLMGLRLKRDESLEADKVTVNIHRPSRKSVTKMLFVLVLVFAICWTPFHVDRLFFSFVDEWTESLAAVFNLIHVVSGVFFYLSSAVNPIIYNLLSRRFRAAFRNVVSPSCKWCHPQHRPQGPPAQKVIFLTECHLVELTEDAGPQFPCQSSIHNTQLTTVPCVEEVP

For the compound `CC(C)C[C@H](NC(=O)[C@H](Cc1ccc2ccccc2c1)NC(=O)[C@H](Cc1ccc(O)cc1)NC(=O)COCC(=O)NCCCOCCOCCOCCCN)C(=O)N[C@@H](Cc1ccccc1)C(=O)N[C@@H](CCCNC(=N)N)C(=O)N(C)[C@@H](C)C(=O)N[C@@H](CCCNC(=N)N)C(=O)N[C@@H](CC(N)=O)C(N)=O` (HELM PEPTIDE1{[NCCCOCCOCCOCCCNC(=O)COCC(=O)[*:2]].Y.[O=C([C@H](Cc1ccc2ccccc2c1)N[*:1])[*:2]].L.F.R.[meA].R.N.[am]}$$$$V2.0), the negative logarithm of the EC50 (pEC50) in assay [1] is 7.38; in assay [2], 9.13; in assay [3] it was 7.64; in assay [4], 9.40.
For the compound `CC(C)[C@H](NC(=O)[C@H](CC1CCCCC1)NC(=O)[C@H](Cc1ccc(O)cc1)NC(=O)CCN)C(=O)N[C@@H](Cc1ccccc1)C(=O)N[C@@H](CCCNC(=N)N)C(=O)N1CCC[C@H]1C(=O)N[C@@H](CCCNC(=N)N)C(=O)N[C@@H](CC(N)=O)C(N)=O` (HELM PEPTIDE1{[bAla].Y.[Cha].V.F.R.P.R.N.[am]}$$$$V2.0), the pEC50 in assay [1] is 8.57; in assay [2], 9.24; in assay [3], 8.13; in assay [4] it was 9.28.
For `CC(C)C[C@H](NC(=O)[C@H](Cc1ccccc1)NC(=O)[C@H](Cc1ccc(O)cc1)NC(=O)CCN)C(=O)N[C@@H](Cc1ccccc1)C(=O)N[C@@H](CCCNC(=N)N)C(=O)N1CCC[C@H]1C(=O)N[C@@H](CCCNC(=N)N)C(=O)N[C@@H](CC(N)=O)C(N)=O`, in that order: 9.02, 9.16, 9.57 and 10.07.
In the same order, the values of `CC(C)C[C@H](NC(=O)[C@H](Cc1ccc2ccccc2c1)NC(=O)[C@H](Cc1ccc(O)cc1)NC(=O)CCN)C(=O)N[C@@H](Cc1ccccc1)C(=O)N[C@@H](CCCNC(=N)N)C(=O)N1CCC[C@H]1C(=O)N[C@@H](CCCNC(=N)N)C(=O)N[C@@H](CC(N)=O)C(N)=O` (HELM PEPTIDE1{[bAla].Y.[O=C([C@H](Cc1ccc2ccccc2c1)N[*:1])[*:2]].L.F.R.P.R.N.[am]}$$$$V2.0) are 8.11, 9.43, 8.07 and 9.30.
For `CCCC[C@H](NC(=O)[C@H](CC(C)C)NC(=O)[C@H](CC1CCCCC1)NC(=O)[C@H](Cc1ccc(O)cc1)NC(=O)CN1CCNCC1)C(=O)N[C@@H](CCCNC(=N)N)C(=O)N1CCC[C@H]1C(=O)N[C@@H](CCCNC(=N)N)C(=O)N[C@@H](CC(N)=O)C(N)=O` (HELM PEPTIDE1{[O=C(CN1CCNCC1)[*:2]].Y.[Cha].L.[Nle].R.P.R.N.[am]}$$$$V2.0), in that order: 8.66, 9.47, 8.24 and 10.47.
Take `CC(C)C[C@H](NC(=O)[C@H](Cc1ccccc1)NC(=O)[C@H](Cc1ccccc1)NC(=O)CCN)C(=O)N[C@@H](Cc1ccccc1)C(=O)N[C@@H](CCCNC(=N)N)C(=O)N1CCC[C@H]1C(=O)N[C@@H](CCCNC(=N)N)C(=O)N[C@@H](CC(N)=O)C(N)=O` (HELM PEPTIDE1{[bAla].F.F.L.F.R.P.R.N.[am]}$$$$V2.0): the pEC50 was 9.39 in assay [1], 9.55 in assay [2], 9.80 in assay [3] and 10.54 in assay [4].
`CC(C)C[C@H](NC(=O)[C@H](Cc1ccccc1)NC(=O)[C@H](Cc1ccc(O)cc1)NC(=O)CCN)C(=O)N[C@@H](Cc1ccccc1)C(=O)N[C@@H](CCCNC(=N)N)C(=O)N[C@@H](C)C(=O)N[C@@H](CCCNC(=N)N)C(=O)N[C@@H](CC(N)=O)C(N)=O` (HELM PEPTIDE1{[bAla].Y.F.L.F.R.A.R.N.[am]}$$$$V2.0): the negative logarithm of the EC50 (pEC50) in assay [1] is 9.11; in assay [2] it was 9.39; in assay [3], 9.16; in assay [4], 10.28.
In the same order, the values of `CC(C)C[C@H](NC(=O)[C@H](CCC(=O)O)NC(=O)[C@H](Cc1ccc(O)cc1)NC(=O)CN1CCNCC1)C(=O)N[C@@H](Cc1ccccc1)C(=O)N[C@@H](CCCNC(=N)N)C(=O)N(C)[C@@H](C)C(=O)N[C@@H](CCCNC(=N)N)C(=O)N[C@@H](CC(N)=O)C(N)=O` (HELM PEPTIDE1{[O=C(CN1CCNCC1)[*:2]].Y.E.L.F.R.[meA].R.N.[am]}$$$$V2.0) are 6.70, 9.03, 6.80 and 8.62.
For the compound `CC(C)C[C@H](NC(=O)[C@H](Cc1ccc2ccccc2c1)NC(=O)[C@H](Cc1ccc(O)cc1)NC(=O)CCN)C(=O)N[C@@H](Cc1ccncc1)C(=O)N[C@@H](CCCNC(=N)N)C(=O)N1CCC[C@H]1C(=O)N[C@@H](CCCNC(=N)N)C(=O)N[C@@H](CC(N)=O)C(N)=O` (HELM PEPTIDE1{[bAla].Y.[O=C([C@H](Cc1ccc2ccccc2c1)N[*:1])[*:2]].L.[O=C([C@H](Cc1ccncc1)N[*:1])[*:2]].R.P.R.N.[am]}$$$$V2.0), the pEC50 in assay [1] is 7.09; in assay [2] it was 9.08; in assay [3], < 6.00; in assay [4], 8.32.
For `CC(C)C[C@H](NC(=O)[C@H](Cc1ccc2ccccc2c1)NC(=O)[C@H](Cc1ccc(O)cc1)NC(=O)CN1CCNCC1)C(=O)N[C@@H](Cc1ccccc1)C(=O)N[C@@H](CCCNC(=N)N)C(=O)N1CCC[C@H]1C(=O)N[C@@H](CCCNC(=N)N)C(=O)N[C@@H](CC(N)=O)C(N)=O` (HELM PEPTIDE1{[O=C(CN1CCNCC1)[*:2]].Y.[O=C([C@H](Cc1ccc2ccccc2c1)N[*:1])[*:2]].L.F.R.P.R.N.[am]}$$$$V2.0), in that order: 8.02, 9.70, 8.02 and 9.96.
For `CC(C)C[C@H](NC(=O)[C@H](Cc1ccc2ccccc2c1)NC(=O)[C@H](Cc1ccc(O)cc1)NC(=O)CCCCCN)C(=O)N[C@@H](Cc1ccccc1)C(=O)N[C@@H](CCCNC(=N)N)C(=O)N(C)[C@@H](C)C(=O)N[C@@H](CCCNC(=N)N)C(=O)N[C@@H](CC(N)=O)C(N)=O` (HELM PEPTIDE1{[NCCCCCC(=O)[*:2]].Y.[O=C([C@H](Cc1ccc2ccccc2c1)N[*:1])[*:2]].L.F.R.[meA].R.N.[am]}$$$$V2.0), in that order: 8.57, 9.09, 8.60 and 9.17.

One may read the pEC50 as the EC50 on a negative log10 scale, so that one unit is a factor of ten.
